Data on 3 compounds can be found in PMC5708124 (Nature microbiology, 2017).

Data set [1] concerns Pf ABS parasites and GAMs. The settings on record: cited from earlier work.
Data set [2] concerns PfMDR1 mutant lines versus parental ABS parasites (Dd2-B2, FCB). Kind of data set: Drug susceptibility profiling of HHQ-resistant lines in ABS parasites. The data set is classed as cell-based, Plasmodium falciparum.
The subject of data set [3] is PfMDR1^selY290F parasites. Kind of data set: Heme fractionation assay. The settings on record: PfMDR1^selY290F. The data set is classed as cell-based, Plasmodium falciparum. In outline: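 Early ring-stage, sorbitol-synchronized parasites were exposed to test compound at 0.1, 0.25, 0.5, 1 and 2x the ABS IC50. Heme species were fractionated and normalized to the number of cells analyzed, counted by flow cytometry of an aliquot. Significance was tested by two-tailed t-tests.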

The subject of data set [4] is cultured P. berghei liver-stage parasites. The settings on record: cited from earlier work.
In data set [5] the test system is NF54^Pfs16 late-stage GAMs. Kind of data set: Image-based late-stage gametocyte inhibition assay. Format: cell-based, Plasmodium falciparum. The settings on record: in words. The procedure, abridged: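 Day-8 stage IV gametocytes were MACS-purified and set at 10% parasitemia and 0.1% Hct, with 0.4% DMSO final. They were incubated 72 h at 37°C in 5% O₂/5% CO₂/90% N₂, then stained overnight with MitoTracker Red CM-H₂XRos. Confocal imaging counted viable mature gametocytes per imaged area; 5 μM puromycin was the control. Screening used 2 μM in triplicate. Potency used serial dilutions up to 40 μM, three per log, on two independent occasions.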

Another data set has as its system male GAM exflagellation. Kind of data set: Male GAM exflagellation of GAM cultures used for membrane feeding. The data set is classed as cell-based, Plasmodium falciparum. The settings on record: GAM cultures exposed at 3x late-stage IC50.
Data set [6] deals with 3D7 (drug-sensitive) ABS parasites. Kind of data set: Imaging-based asexual blood stage high-throughput assay. The settings on record: read-out: ABS IC50; drug-sensitive 3D7, 72 h. The data set is classed as cell-based, Plasmodium falciparum. In outline: (§1)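 Sorbitol-synchronized parasites were seeded at 2% parasitemia and 0.3% Hct and exposed to test compound for 72 h at 37°C in 5% O₂/5% CO₂/90% N₂. Cells were then permeabilized with 0.01% Triton X-100, 0.001% saponin and 5 mM EDTA, and stained with 0.5 μg/mL DAPI for at least 6 h at room temperature in the dark. Confocal imaging used 405 nm excitation. Parasites were counted from spot size and intensity. Two independent cultures.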

The test system of data set [7] is P. berghei ANKA MRA868 ABS parasites. Kind of data set: 4-day Peters test. The data set is classed as in vivo, P. berghei in CD-1 mice. The settings on record: 4 doses, 96 h post infection. The procedure, abridged: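 Female CD-1 mice (5 weeks old, 22–25 g; four per group) were infected intraperitoneally with 1x10⁶ parasites. The test compound was given intraperitoneally at 2, 24, 48 and 72 h after infection, in 20% DMSO in water. Controls were solvent only and DHA at 30 mg/kg. Parasitemia was read by microscopy at 96 h. Groups were randomized and blinded. The 100 mg/kg groups were tested once.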

The test system of data set [8] is P. berghei ANKA MRA868 GAMs, Anopheles stephensi mosquitoes. Kind of data set: In vivo transmission-blocking effect. The settings on record: mice given two doses 12 h apart: 100 mg/kg GNF compounds, 30 mg/kg DHA. Details: species or system P. berghei in CD-1 mice.
For data set [9], the system named is NITD609-R^Dd2 clone #2 (PfATP4 mutant line). Kind of data set: Imaging-based asexual blood stage high-throughput assay. The data set is classed as cell-based, Plasmodium falciparum. The settings on record: read-out: ABS IC50, 72 h. The procedure, abridged:
as §1

The next data set has as its system Dd2-B2 late rings. Kind of data set: Hb endocytosis by Western blot. Format: cell-based, Plasmodium falciparum. The settings on record: 5′ the IC50 for 5 h, normalized to DMSO control. The procedure, abridged:
(§2)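 Sorbitol-synchronized parasites were exposed to test compound at 5x IC50 for 5 h, starting at the late ring stage. Lysates were blotted to nitrocellulose and probed overnight at 4°C with rabbit anti-human Hb (1:5,000) and anti-β-actin (1:2,000). Detection was by ECL. Hb band intensities were normalized to β-actin and compared with untreated controls. Repeated on 3–4 independent occasions.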

In data set [10] the test system is HEK293 human embryonic kidney cell line. Kind of data set: HEK293 cytotoxicity. The settings on record: at 40 μM, 72 h. The data set is classed as cell-based. In outline:
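Cells were grown in DMEM with 10% fetal calf serum and seeded at 2,000 cells/well, then left overnight at 37°C in 5% CO₂ to adhere. Test compound was added as a serial dilution with a maximum of 40 μM, at 0.4% DMSO final, for 72 h. Medium was then replaced with serum-free DMEM containing 44 μM resazurin for 4–6 h. Fluorescence was read at 530/595 nm. Two biological replicates.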

Data set [11] deals with PfMDR1^selY290F late rings. Kind of data set: Hb endocytosis by Western blot. Format: cell-based, Plasmodium falciparum. The settings on record: 5′ the IC50 for 5 h. In outline:
as §2

Another data set has as its system Dd2-B2 parasites. Kind of data set: Heme fractionation assay. The data set is classed as cell-based, Plasmodium falciparum.
The subject of data set [12] is NF54^Pfs16 early-stage GAMs. Kind of data set: Luciferase-based early-stage gametocyte inhibition assay. Format: cell-based, Plasmodium falciparum. The settings on record: in words. In outline: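 Gametocytes on day 1 of gametocytogenesis were set at 10% parasitemia and 0.5% Hct. They were kept in medium with 50 mM N-acetyl-D-glucosamine, refreshed daily. Compound was added at 0.4% DMSO final. Controls were DMSO (0% inhibition) and 5 μM puromycin (100% inhibition). After 72 h at 37°C in 5% O₂/5% CO₂/90% N₂, Steadylite was added, followed by 60 min lysis at room temperature and a luminescence read. Potency used serial dilutions up to 40 μM, three per log, on two independent occasions.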

Data set [13] concerns Dd2 (multidrug-resistant) ABS parasites. Kind of data set: Imaging-based asexual blood stage high-throughput assay. The settings on record: read-out: ABS IC50; multidrug-resistant Dd2, 72 h. Format: cell-based, Plasmodium falciparum.
In data set [14] the test system is compound-exposed Pf GAMs in Anopheles stephensi mosquitoes. Kind of data set: Membrane-feeding assay with A. stephensi mosquitoes. The data set is classed as in vivo, Plasmodium falciparum. The settings on record: for reduction in oocyst density per infected mosquito midgut: GAMs pre-treated at 3x late-stage IC50; for reduction in infection prevalence (percentage of infected mosquitoes): GAMs pre-treated at 3x late-stage IC50, 3 days, then 4 days without compound. The procedure, abridged:
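Day-12 gametocytes were treated 3 days at 1x or 3x their late-stage IC50, with compound refreshed daily, then held 4 days without compound. Controls were 0.25% DMSO and methylene blue at 3x. Stage V cultures (50% Hct, 0.01–0.16% parasitemia) were membrane-fed for 30 min to A. stephensi, kept at 26°C and 78% RH. Midguts were dissected on day 7–8, stained with mercurochrome and oocysts counted blind. Prevalence is the percentage of mosquitoes with at least one oocyst.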

The mark [15] stands for this setting: all exposure levels up to 2′ IC50, 32 h.

In the case of `CC(=O)N1CCN(c2ccc(CN(C(=O)/C=C/c3ccc(C(C)(C)C)cc3)[C@@H](Cc3ccccc3)C(=O)N3CCN(Cc4ccc(C#N)cc4)CC3)cc2)CC1` [ACT-451840], the “activity against Pf ABS parasites and GAMs” value in [1] is reported as “low nanomolar”. In addition, the “fold decreased susceptibility versus Dd2-B2” value stood at 16 fold in data set [2] (PfMDR1^edF1072L), 5.5 fold in [2] (PfMDR1^edS1075I) and 45 fold in data set [2] (PfMDR1^selY290F).

Consider `CCOC(=O)C1=C(C)NC2=C(C(=O)CC(c3ccc(OC)c(OC)c3)C2)C1c1ccccc1Cl` (centres unmarked) [GNF-Pf-5660], for which the “fold higher exposure levels than in Dd2-B2 giving similar profile of reduced Hz and total heme iron” value in [3] was greater than 160 fold. Also, in [4], the “activity against liver-stage parasites” value is “inactive”. For the same compound, the late-stage gametocytocidal activity entry in [5] is “potent”. In the data set on male GAM exflagellation, the “reduction in male GAM exflagellation rates” value came out at 98%. In addition, the half-inhibitory concentration (IC50) in data set [6], in data set [9] and in data set [13] was less than 0.025 µM each time. Further, the “reduction of parasitemia compared to vehicle-treated mice” value in data set [7] (70 mg/kg intraperitoneal) is on record as 22%; in [7] (100 mg/kg intraperitoneal), 65%. Moreover, the “reduction in oocyst burden” value in data set [8] was 21%. The “reduction in the number of infected mosquitoes” value in data set [8] was 25%. Also, in the data set on Dd2-B2 late rings, the “reduction of Hb levels within parasites” value turned out to be 32%. Also, in data set [10], the “inhibition of HEK293 cells” value is listed as “no inhibition”. Further, in data set [11], the “Hb levels within parasites” value is on record as “unchanged”. Further, the “fold decrease in Hz levels compared with untreated controls” value in the data set on Dd2-B2 parasites (0.1′ the IC50 value) came to 1.5 fold. The “fold reduction in Hz levels” value in the data set on Dd2-B2 parasites (0.25′ to 2′ IC50) is 2.3 fold. In the data set on Dd2-B2 parasites (setting [15]), the “Hb concentration per parasite” value is on record as “unchanged”. Also, the “free heme concentration per parasite” value in the data set on Dd2-B2 parasites (setting [15]) is reported as “unchanged”. In addition, in data set [12], the early-stage gametocytocidal activity result is listed as “potent”. The “fold increase in IC50 compared to parental Dd2-B2” value in data set [2] (GNF-Pf-5660-selected clone 2B6H1, PfMDR1 Y290F (AB 100%)) is 248 fold. Further, the “reduction in oocyst density per infected mosquito midgut” value in data set [14] is recorded as 95–99%. In [14], the “reduction in infection prevalence (percentage of infected mosquitoes)” value is listed as 97%.

As to `CCCOC(=O)C1=C(C)NC2=C(C(=O)CC(c3ccc(OC)c(OC)c3)C2)C1c1ccccc1F` (centres unmarked) [GNF-Pf-5668], the “activity against liver-stage parasites” value in [4] was “inactive”. Also, the late-stage gametocytocidal activity result in data set [5] was “potent”. Besides, the “reduction in male GAM exflagellation rates” value in the data set on male GAM exflagellation was 70%. For the same compound, the half-inhibitory concentration (IC50) in data set [6], in [9] and in data set [13] was less than 0.025 µM in each case. For the same compound, the results for the “reduction of parasitemia compared to vehicle-treated mice” value in data set [7] (70 mg/kg intraperitoneal) and in data set [7] (100 mg/kg intraperitoneal) were 43% and 91%, respectively. Also, the “reduction in oocyst burden” value in data set [8] is “No effect”. Also, the “reduction in the number of infected mosquitoes” value in [8] is reported as “No effect”. Moreover, the “inhibition of HEK293 cells” value in data set [10] was less than 50%. Besides, in data set [12], the early-stage gametocytocidal activity result is “potent”. Further, in data set [2] (GNF-Pf-5668-selected clone 3C4D2, PfMDR1 F1072L (AB 67%)), the “fold increase in IC50 compared to parental Dd2-B2” value was determined as 37 fold. Further, in data set [14], the “reduction in oocyst density per infected mosquito midgut” value was 95–99%. In data set [14], the “reduction in infection prevalence (percentage of infected mosquitoes)” value amounted to 57%.
